Columns and labels:
[1] = Subacute toxicity in BALB/c mouse assessed as pathological change in intestine at 25 to 250 mg/kg, IG measured daily for 30 days by H and E staining based histological analysis; format: organism-based; settings: in vivo, po, 720 h, dose 25-250 mg/kg, time 30 day
Method in brief: (§1)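 Male Balb/C mice (17 per group) received 25 or 250 mg/kg intragastrically in 1% starch gel once daily for 30 days, against starch gel controls. Internal organs were examined macroscopically after the study. Sections were paraffin-embedded and stained with hematoxylin and eosin.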

[2] = AUC (0 to 24 hrs) in BALB/c mouse plasma at 250 mg/kg, IG measured at 0.5 to 24 hrs by HPLC-MS analysis; format: ADME, organism-based; parameters: time upper 24 hrs, time lower 0.5 hrs, dose 250 mg/kg, route ig; settings: po
Method in brief: (§2)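 Mice averaging 20 g (24 animals) were fasted 1 h before and 1 h after dosing. They received 250 mg/kg as 0.5 ml suspension in 1% CMC, 0.05% Tween 80 by intragastric intubation. Blood and brain were taken after decapitation at 0.5, 1, 2, 3, 5, 8 and 24 h (3 per time point). Plasma was frozen at -20°C and brain at -120 °C. Quantification was by UPLC-HRMS (ESI+, EIC m/z 476.0691) against plasma-matrix standards. Parameters were derived by noncompartmental analysis; LLOQ 5 ng/ml, with values below it set to 2.5.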

[3] = Selectivity index, ratio of CC50 for cytotoxicity against human TZM-bl cells assessed as reduction in cell viability by MTS assay to EC50 for antiviral activity against HIV1 harboring A17 mutant infected in human TZM-bl cells; format: toxicity, cell-based; settings: read-out: Ratio CC50/EC50
[4] = Half life in BALB/c mouse plasma at 250 mg/kg, IG measured at 0.5 to 24 hrs by HPLC-MS analysis; format: ADME, organism-based; settings: in vivo, po, time 0.5-24 hrs; method in brief: as §2
[5] = test system: Human immunodeficiency virus 1; experiment: Antiviral activity against HIV1 harboring Y181C mutant infected in human TZM-bl cells; format: functional, organism-based; settings: Human immunodeficiency virus 1, TZM-bl
Method in brief: (§3)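 TZM-bl cells (2x10⁵/mL) were infected with mutant virus in the presence of 15 µg/mL DEAE-dextran. A17 (IIIB variant) was grown in H9 cells; the other mutants were NL4-3-based plasmids transfected into 293T cells, then expanded in H9 cells. Compounds were tested at 0.05–500 nM (DMSO constant within an assay) for 48 hr at 37°C. Read-out was luciferase RLU from lysed cells, with at least 6 replicates over multiple days.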

[6] = Subacute toxicity in BALB/c mouse assessed as effect on adrenal gland weight at 25 to 250 mg/kg, IG measured daily for 30 days; format: organism-based; settings: in vivo, po, 720 h, dose 25-250 mg/kg, time 30 day
[7] = Selectivity ratio of IC50 for antiviral activity against wild type HIV1 IIIB infected in human TZM-bl cells to IC50 for antiviral activity against HIV1 harboring A17 mutant infected in human TZM-bl cells; format: toxicity, cell-based; settings: human immunodeficiency virus 1
Method in brief: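 TZM-bl cells (2x10⁵/mL) with 15 µg/mL DEAE-dextran were infected with HIV-1 IIIB, A17 (K103N/Y181C) IIIB variant, or NL4-3-based NNRTI-resistant mutants. Compound was present at 0.05–500 nM (DMSO held constant, 0.005% or 0.05%) for 48 hr at 37°C, 5% CO₂.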

[8] = Subacute toxicity in BALB/c mouse assessed as pathological change in liver at 25 to 250 mg/kg, IG measured daily for 30 days by H and E staining based histological analysis; format: organism-based; settings: in vivo, po, 720 h, dose 25-250 mg/kg, time 30 day; method in brief: as §1
[9] = Acute toxicity in BALB/c mouse at 2000 mg/kg, IG measured for 14 days; format: organism-based; settings: in vivo, po, 336 h, time 14 day
Method in brief: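 Male Balb/C mice, 5–6 weeks old and 19–21 g, were deprived of food and water for 1.5–2 h. They were given a single intragastric 2000 mg/kg dose at 0.5 ml/20 g, prepared just before use. Controls received 0.5 ml of 1% starch gel intragastrically. There were 5 mice per group, observed for 14 days for condition and weight; weight was compared by Šídák's multiple comparisons test.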

[10] = Half life in BALB/c mouse brain at 250 mg/kg, IG measured at 0.5 to 24 hrs by HPLC-MS analysis; format: ADME, organism-based; settings: in vivo, po, time 0.5-24 hrs; method in brief: as §2
[11] = test system: TZM; experiment: Cytotoxicity against human TZM-bl cells assessed as reduction in cell viability by MTS assay; format: functional
[12] = Subacute toxicity in BALB/c mouse assessed as reduction in alkaline phosphatase level at 250 mg/kg, IG measured daily for 30 days; format: organism-based; settings: in vivo, po, 720 h, time 30 day
Method in brief: (§4)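 Dosing was daily intragastric 25 or 250 mg/kg in 1% starch gel (0.2 ml/20 g) for 30 days in male Balb/C mice, 17 per group, with starch gel controls. After the final dose, mice were fasted for 2 h with water available, then bled. Serum was clotted for 30 min at room temperature and centrifuged at 3500 rpm. Total protein, urea, creatinine, AST, ALT and alkaline phosphatase were assayed and compared by Mann-Whitney with Holm-Šídák, p < 0.05.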

[13] = Subacute toxicity in BALB/c mouse assessed as reduction in RBC count at 25 to 250 mg/kg, IG measured daily for 30 days; format: organism-based, Erythrocyte; settings: in vivo, po, 720 h, dose 25-250 mg/kg, time 30 day
[14] = Subacute toxicity in BALB/c mouse assessed as reduction in aminotransferases level at 25 to 250 mg/kg, IG measured daily for 30 days; format: organism-based; settings: in vivo, po, 720 h, dose 25-250 mg/kg, time 30 day; method in brief: as §4
[15] = AUC (0 to 24 hrs) in BALB/c mouse brain at 250 mg/kg, IG measured at 0.5 to 24 hrs by HPLC-MS analysis; format: ADME, organism-based; parameters: dose 250 mg/kg, time 0.5-24 hrs, route ig; settings: po; method in brief: as §2
[16] = target: Voltage-gated inwardly rectifying potassium channel KCNH2 (Homo sapiens, UniProt Q12809); experiment: Inhibition of hERG by fluorescence polarization assay; format: toxicity
Voltage-gated inwardly rectifying potassium channel KCNH2, sequence (Q12809 whole entry): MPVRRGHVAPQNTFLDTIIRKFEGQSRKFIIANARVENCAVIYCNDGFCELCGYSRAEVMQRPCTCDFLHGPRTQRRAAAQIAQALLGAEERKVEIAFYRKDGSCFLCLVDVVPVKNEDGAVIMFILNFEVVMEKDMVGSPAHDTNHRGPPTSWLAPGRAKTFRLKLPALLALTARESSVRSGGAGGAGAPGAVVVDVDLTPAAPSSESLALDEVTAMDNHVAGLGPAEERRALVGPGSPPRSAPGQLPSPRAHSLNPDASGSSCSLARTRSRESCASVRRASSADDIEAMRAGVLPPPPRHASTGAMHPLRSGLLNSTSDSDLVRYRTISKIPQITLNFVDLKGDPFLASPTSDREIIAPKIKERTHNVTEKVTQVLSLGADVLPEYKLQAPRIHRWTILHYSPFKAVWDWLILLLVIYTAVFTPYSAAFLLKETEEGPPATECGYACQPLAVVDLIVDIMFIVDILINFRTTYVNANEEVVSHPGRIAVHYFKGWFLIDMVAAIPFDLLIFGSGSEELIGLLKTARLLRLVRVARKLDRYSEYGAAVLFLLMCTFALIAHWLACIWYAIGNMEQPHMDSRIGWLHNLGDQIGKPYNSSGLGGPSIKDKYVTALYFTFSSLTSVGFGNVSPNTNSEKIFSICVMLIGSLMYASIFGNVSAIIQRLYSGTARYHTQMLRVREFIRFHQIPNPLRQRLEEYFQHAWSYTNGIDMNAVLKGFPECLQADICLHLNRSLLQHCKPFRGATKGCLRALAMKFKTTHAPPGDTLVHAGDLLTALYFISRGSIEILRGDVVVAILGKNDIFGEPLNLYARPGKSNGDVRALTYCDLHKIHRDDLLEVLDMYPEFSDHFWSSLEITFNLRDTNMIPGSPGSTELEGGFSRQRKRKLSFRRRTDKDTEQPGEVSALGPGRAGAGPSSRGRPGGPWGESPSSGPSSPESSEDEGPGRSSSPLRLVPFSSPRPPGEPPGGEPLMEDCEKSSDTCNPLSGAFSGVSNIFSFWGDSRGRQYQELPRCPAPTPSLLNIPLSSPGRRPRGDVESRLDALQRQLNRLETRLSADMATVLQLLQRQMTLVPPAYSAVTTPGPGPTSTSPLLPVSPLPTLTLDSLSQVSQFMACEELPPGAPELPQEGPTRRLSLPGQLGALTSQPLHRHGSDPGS

[17] = Subacute toxicity in BALB/c mouse assessed as effect on heart weight at 25 to 250 mg/kg, IG measured daily for 30 days; format: organism-based; settings: in vivo, po, 720 h, dose 25-250 mg/kg, time 30 day
[18] = Subacute toxicity in BALB/c mouse assessed as reduction in urea level at 25 to 250 mg/kg, IG measured daily for 30 days; format: organism-based; settings: in vivo, po, 720 h, dose 25-250 mg/kg, time 30 day; method in brief: as §4
[19] = Subacute toxicity in BALB/c mouse assessed as pathological change in stomach at 25 to 250 mg/kg, IG measured daily for 30 days by H and E staining based histological analysis; format: organism-based; settings: in vivo, po, 720 h, dose 25-250 mg/kg, time 30 day; method in brief: as §1
[20] = Subacute toxicity in BALB/c mouse assessed as effect on liver weight at 25 to 250 mg/kg, IG measured daily for 30 days; format: organism-based; settings: in vivo, po, 720 h, dose 25-250 mg/kg, time 30 day
[21] = Subacute toxicity in BALB/c mouse assessed as reduction in hemoglobin level at 25 to 250 mg/kg, IG measured daily for 30 days; format: organism-based; settings: in vivo, po, 720 h, dose 25-250 mg/kg, time 30 day
[22] = test system: Human immunodeficiency virus 1; experiment: Antiviral activity against HIV1 harboring K103N mutant infected in human TZM-bl cells; format: functional, organism-based; settings: Human immunodeficiency virus 1, TZM-bl; method in brief: as §3
[23] = AUC (0 to infinity) in BALB/c mouse brain at 250 mg/kg, IG measured at 0.5 to 24 hrs by HPLC-MS analysis; format: ADME, organism-based; parameters: time upper 24 hrs, time lower 0.5 hrs, dose 250 mg/kg, route ig; settings: po; method in brief: as §2
[24] = Subacute toxicity in BALB/c mouse assessed as effect on kidney weight at 25 to 250 mg/kg, IG measured daily for 30 days; format: organism-based; settings: in vivo, po, 720 h, dose 25-250 mg/kg, time 30 day
[25] = Subacute toxicity in BALB/c mouse assessed as pathological change in kidney at 25 to 250 mg/kg, IG measured daily for 30 days by H and E staining based histological analysis; format: organism-based; settings: in vivo, po, 720 h, dose 25-250 mg/kg, time 30 day; method in brief: as §1

With `N#C/C=C/c1ccc2c(S(=O)(=O)n3nc(Nc4ccc(C#N)c(Cl)c4)nc3N)cccc2c1` the Activity [1] was “Non-Toxic”, the AUC(0-t) [2] was 397 µg·h/mL and the selectivity ratio [3] was 1200. For the same compound, the t1/2 [4] was 7.7 h, the IC50 [5] was 0.0037 µM and the Activity [6] was “Non-Toxic”. For the same compound, the “Ratio IC50” value [7] was 5.6, the Activity [8] was “Toxic” and the Activity [9] was “Non-Toxic”. For the same compound, the t1/2 [10] was 11.5 h, the CC50 [11] was 4.8 µM and the Activity [12] was “Non-Toxic”. The Activity [13] was “Non-Toxic”, the Activity [14] was “Toxic” and the AUC(0-t) [15] was 142 µg·h/mL. The IC50 [16] was 11.5 µM, the Activity [17] was “Non-Toxic” and the Activity [18] was “Non-Toxic”. The Activity [19] was “Non-Toxic”, the Activity [20] was “Non-Toxic” and the Activity [21] was “Non-Toxic”. The IC50 [22] was 0.0059 µM, the AUC(0-inf) [23] was 184 µg·h/mL and the Activity [24] was “Non-Toxic”. The Activity [25] was “Non-Toxic”.
